Test [1] addresses T1, Tyrosine-protein kinase BTK (Homo sapiens, UniProt Q06187). Description: Inhibition of BTK (unknown origin) by ADP-Glo kinase assay. An outline of the steps:
(§1)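 ADP-Glo luminescent assay run at compound concentrations of 0.1, 1, 10, 100 and 1000 nM. The kinase reaction ran in 1× kinase buffer for 60 min at room temperature. ADP-Glo reagent was then added to stop the reaction and deplete ATP (40 min, RT), followed by detection reagent (30 min, RT) and a luminescence read. IC50s came from curve fitting; means of three experiments.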

Test [2] in a line: Cytotoxicity against human NHBE cells assessed as reduction in cell viability by CCK8 assay. The test is classed as cell-based. An outline of the steps:
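Human bronchial epithelial (HBE) cells were tested for growth inhibition by CCK-8 assay. IC50 values are means of three separate experiments.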

For test [3], the target named is T2, Tyrosine-protein kinase JAK3 (Homo sapiens, UniProt P52333).
T2 sequence (P52333 whole entry): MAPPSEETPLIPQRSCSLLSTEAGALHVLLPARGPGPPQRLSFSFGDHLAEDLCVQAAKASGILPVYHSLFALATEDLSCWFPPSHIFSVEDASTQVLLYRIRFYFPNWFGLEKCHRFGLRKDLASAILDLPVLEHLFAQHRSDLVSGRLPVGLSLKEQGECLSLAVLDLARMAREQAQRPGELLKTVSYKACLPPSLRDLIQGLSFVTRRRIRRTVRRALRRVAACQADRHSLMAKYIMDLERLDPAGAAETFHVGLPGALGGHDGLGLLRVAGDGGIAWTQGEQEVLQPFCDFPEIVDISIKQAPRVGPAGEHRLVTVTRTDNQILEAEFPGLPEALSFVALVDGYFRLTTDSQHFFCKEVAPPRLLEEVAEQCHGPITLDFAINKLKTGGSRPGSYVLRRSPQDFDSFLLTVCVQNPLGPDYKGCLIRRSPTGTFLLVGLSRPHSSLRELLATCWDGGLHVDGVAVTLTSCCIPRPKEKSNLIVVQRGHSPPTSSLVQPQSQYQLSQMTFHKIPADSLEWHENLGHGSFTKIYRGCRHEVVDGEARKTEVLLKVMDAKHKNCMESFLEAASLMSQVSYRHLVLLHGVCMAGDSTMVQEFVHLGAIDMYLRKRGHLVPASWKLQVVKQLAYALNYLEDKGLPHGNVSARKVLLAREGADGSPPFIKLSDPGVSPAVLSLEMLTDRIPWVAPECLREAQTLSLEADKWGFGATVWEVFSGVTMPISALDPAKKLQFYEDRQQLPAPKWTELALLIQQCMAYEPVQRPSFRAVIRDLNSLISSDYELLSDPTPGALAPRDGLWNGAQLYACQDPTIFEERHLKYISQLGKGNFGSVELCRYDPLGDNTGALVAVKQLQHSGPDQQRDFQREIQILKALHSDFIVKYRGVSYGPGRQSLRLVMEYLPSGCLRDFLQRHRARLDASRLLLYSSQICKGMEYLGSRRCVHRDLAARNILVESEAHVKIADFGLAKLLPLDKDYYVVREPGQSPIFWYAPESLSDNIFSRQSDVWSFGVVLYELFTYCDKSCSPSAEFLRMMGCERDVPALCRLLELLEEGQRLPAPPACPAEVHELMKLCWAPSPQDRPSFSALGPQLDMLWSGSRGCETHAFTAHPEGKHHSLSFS
Description: Inhibition of recombinant human N-terminal GST-tagged JAK3 (781 to end residues) expressed in baculovirus infected Sf9 cells using poly (Glu,Tyr) 4:1 as substrate incubated for 60 mins in presence of ATP by ADP-Glo kinase assay. An outline of the steps: as §1

Test [4] has as its system Mus musculus. Description: Antifibrotic activity against bleomycin-induced pulmonary fibrosis C57BL/6J mouse model assessed as reduction in IL6 expression in plasma at 120 mg/kg, po administered via gavage qd for 14 days at 3 days post bleomycin challenge by FACSCalibur flow cytometry. Type of test: functional, organism-based. An outline of the steps: (§2)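 Female C57BL/6J mice (5‒6 weeks, 20‒25 g) were given 33 μg bleomycin intratracheally in saline under isoflurane. From day 3 they received oral gavage once daily for 14 days, with saline containing 1.4% DMSO as vehicle; n=8 per group. Vena cava blood was heparinized and spun at 3000 rpm for 10 min, and plasma was stored at −20 °C. IL-6, IL-17A and TNF-α were measured by flow cytometry; mean ± SEM.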

Test [5] concerns Mus musculus. Put plainly: Antifibrotic activity against bleomycin-induced pulmonary fibrosis C57BL/6J mouse model assessed as reduction in lung coefficient at 120 mg/kg, po administered via gavage qd for 14 days at 3 days post bleomycin challenge. Type of test: functional, organism-based. Summed up:
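Bleomycin was given intratracheally (33 μg) to female C57BL/6J mice, 5‒6 weeks old. Daily oral gavage followed for 14 days from day 3, with 1.4% DMSO saline vehicle; n=8 per group. Fresh lungs were weighed and lung index was calculated as lung weight/body weight × 100.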

Test [6] relates to Mus musculus. Description: Antifibrotic activity against bleomycin-induced pulmonary fibrosis C57BL/6J mouse model assessed as reduction in TNF-alpha expression in plasma at 120 mg/kg, po administered via gavage qd for 14 days at 3 days post bleomycin challenge by FACSCalibur flow cytometry. Type of test: functional, organism-based. An outline of the steps:
as §2

Test [7] has as its system Mus musculus. Description: Antifibrotic activity against bleomycin-induced pulmonary fibrosis C57BL/6J mouse model assessed as reduction in alveolar septal swelling at 120 mg/kg, po administered via gavage qd for 14 days at 3 days post bleomycin challenge by hematoxylin and eosin staining based light microscopic analysis. The test is classed as functional, organism-based. An outline of the steps:
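Intratracheal bleomycin (33 μg) was given to female C57BL/6J mice. Oral gavage started 3 days later and continued once daily for 14 days, with 1.4% DMSO saline as vehicle; n=8. Lungs were formalin-fixed for 24 h and paraffin-embedded. 5 μm sections were H&E-stained and examined by light microscopy at 200×.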

Test [8] relates to Mus musculus. Description: Antifibrotic activity against bleomycin-induced pulmonary fibrosis C57BL/6J mouse model assessed as reduction in oxidative stress by measuring reduction in MDA level in plasma at 120 mg/kg, po administered via gavage qd for 14 days at 3 days post bleomycin challenge. The test is classed as functional, organism-based. An outline of the steps: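 After 33 μg intratracheal bleomycin, female C57BL/6J mice were gavaged once daily for 14 days from day 3 (vehicle saline, 1.4% DMSO; n=8). MDA was measured in heparinized plasma with a kit by absorbance at 532 nm; mean ± SEM.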

Test [9] relates to Mus musculus. Description: Antifibrotic activity against bleomycin-induced pulmonary fibrosis C57BL/6J mouse model assessed as reduction in IL17A expression in plasma at 120 mg/kg, po administered via gavage qd for 14 days at 3 days post bleomycin challenge by FACSCalibur flow cytometry. The test is classed as functional, organism-based. An outline of the steps: as §2
The target of test [10] is Epidermal growth factor receptor (Homo sapiens, UniProt P00533). Description: Inhibition of EGFR (unknown origin).
The target in test [11] is T1, Tyrosine-protein kinase BTK. Description: Inhibition of BTK (unknown origin).
The target of test [12] is T2, Tyrosine-protein kinase JAK3. Put plainly: Inhibition of JAK3 (unknown origin).

pIC50: −log10 of the molar value. Active and inactive are the calls of the source. The calls are words filed in the database; no cut-off is given here.

T1 sequence (Q06187 whole entry): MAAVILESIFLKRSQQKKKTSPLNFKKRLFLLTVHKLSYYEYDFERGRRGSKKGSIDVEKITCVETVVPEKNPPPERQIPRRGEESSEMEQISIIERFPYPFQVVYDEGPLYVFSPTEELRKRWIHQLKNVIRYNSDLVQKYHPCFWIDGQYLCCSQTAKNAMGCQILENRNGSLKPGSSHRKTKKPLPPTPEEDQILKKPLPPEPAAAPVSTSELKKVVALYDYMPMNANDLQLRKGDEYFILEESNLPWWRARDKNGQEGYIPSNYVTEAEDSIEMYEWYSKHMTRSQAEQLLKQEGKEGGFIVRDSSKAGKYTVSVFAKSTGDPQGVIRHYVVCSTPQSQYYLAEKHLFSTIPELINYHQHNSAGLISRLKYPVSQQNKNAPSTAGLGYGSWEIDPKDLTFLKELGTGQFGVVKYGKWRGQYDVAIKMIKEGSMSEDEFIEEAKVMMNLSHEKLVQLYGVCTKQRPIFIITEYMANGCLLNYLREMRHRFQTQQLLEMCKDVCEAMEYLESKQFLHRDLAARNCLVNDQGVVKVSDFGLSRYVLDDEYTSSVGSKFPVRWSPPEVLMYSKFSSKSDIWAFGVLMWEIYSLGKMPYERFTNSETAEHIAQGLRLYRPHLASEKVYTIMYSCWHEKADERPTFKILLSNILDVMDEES
Epidermal growth factor receptor, sequence (P00533 whole entry): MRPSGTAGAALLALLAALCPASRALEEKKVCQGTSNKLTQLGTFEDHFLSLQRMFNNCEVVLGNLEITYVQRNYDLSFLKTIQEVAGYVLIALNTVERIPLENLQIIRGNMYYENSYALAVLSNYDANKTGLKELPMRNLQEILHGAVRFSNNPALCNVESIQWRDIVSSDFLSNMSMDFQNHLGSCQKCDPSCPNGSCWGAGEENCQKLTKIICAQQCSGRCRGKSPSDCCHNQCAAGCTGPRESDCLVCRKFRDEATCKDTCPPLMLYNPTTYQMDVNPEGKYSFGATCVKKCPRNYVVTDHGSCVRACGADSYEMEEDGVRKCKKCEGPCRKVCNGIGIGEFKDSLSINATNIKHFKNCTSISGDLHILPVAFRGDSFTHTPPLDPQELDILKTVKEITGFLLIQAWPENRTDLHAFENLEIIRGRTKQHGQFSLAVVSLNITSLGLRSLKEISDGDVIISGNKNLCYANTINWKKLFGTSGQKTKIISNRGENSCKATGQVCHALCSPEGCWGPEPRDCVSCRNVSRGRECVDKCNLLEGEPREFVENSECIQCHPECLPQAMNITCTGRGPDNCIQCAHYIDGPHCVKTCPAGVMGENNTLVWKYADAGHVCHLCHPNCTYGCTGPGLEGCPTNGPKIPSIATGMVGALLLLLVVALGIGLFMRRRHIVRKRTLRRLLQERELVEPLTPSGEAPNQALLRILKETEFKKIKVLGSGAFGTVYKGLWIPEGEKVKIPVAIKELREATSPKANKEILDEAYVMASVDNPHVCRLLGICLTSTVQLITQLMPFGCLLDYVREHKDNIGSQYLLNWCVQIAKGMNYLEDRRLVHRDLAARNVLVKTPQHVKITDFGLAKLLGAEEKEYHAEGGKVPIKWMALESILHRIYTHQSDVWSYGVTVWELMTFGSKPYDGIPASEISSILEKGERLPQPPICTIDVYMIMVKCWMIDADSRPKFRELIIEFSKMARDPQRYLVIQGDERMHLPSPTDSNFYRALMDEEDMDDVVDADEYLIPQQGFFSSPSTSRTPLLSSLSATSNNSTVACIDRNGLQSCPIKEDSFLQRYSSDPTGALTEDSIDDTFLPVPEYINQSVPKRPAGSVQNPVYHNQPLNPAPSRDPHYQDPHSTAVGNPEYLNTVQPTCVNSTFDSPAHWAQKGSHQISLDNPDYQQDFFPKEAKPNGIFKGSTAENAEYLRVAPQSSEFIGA

In the case of `C=CC(=O)Nc1cccc(Oc2nc(Nc3ccc(SCCCN4CCOCC4)cc3)nc3ccsc23)c1`, the pIC50 in [1] is less than 7.00; in test [2], less than 4.40; in test [3] it was 7.34.

Regarding `C=CC(=O)Nc1cccc(Oc2nc(Nc3ccc(OCCCN4CCOCC4)cc3)nc3ccsc23)c1`, the pIC50 was less than 7.00 in [1], less than 4.40 in test [2] and 7.05 in test [3].

Take `C=CC(=O)Nc1cccc(Oc2nc(Nc3ccc(CN4CCOCC4)cc3)nc3ccsc23)c1`: the pIC50 in test [1] was less than 7.00; in test [2], 4.89; in test [3], 7.07.

With `C=CC(=O)Nc1cccc(Oc2nc(Nc3ccc(OCCN4CCOCC4)cc3)nc3ccsc23)c1`, the negative logarithm of the IC50 (pIC50) is less than 7.00 in test [1], 4.63 in test [2] and 7.04 in test [3].

In the case of `Cc1ccc(=O)n(-c2ccccc2)c1`, the result in the test with Mus musculus [4], with Mus musculus [5], in the test on Mus musculus [6], with Mus musculus [7], with Mus musculus [8] and with Mus musculus [9] was Active.

Regarding `C=CC(=O)Nc1cccc(Nc2nc(Nc3ccc(NC(=O)CN4CCOCC4)cc3)ncc2Cl)c1`, the pIC50 in test [10], in test [11] and in test [12] was more than 8.00 each time.

The values above are taken from ChEMBL document CHEMBL4613238, “Synthesis and biological activity of thieno[3,2-d]pyrimidines as potent JAK3 inhibitors for the treatment of idiopathic pulmonary fibrosis” (Bioorg Med Chem, 2020).
